According to ChEMBL document CHEMBL1240405, “Activity of a new cephalosporin, CXA-101 (FR264205), against beta-lactam-resistant Pseudomonas aeruginosa mutants selected in vitro and after antipseudomonal treatment of intensive care unit patients” (2010):
Values after ≈ are worked out from the molar mass of the structure shown.

Assays:
Format in all cases: functional
Pseudomonas aeruginosa [1] = assay: Antimicrobial activity against beta-lactam resistant Pseudomonas aeruginosa PAO1 deficient in ampD, […] gene selected in vitro after antipseudomonal treatment of intensive care unit patient by broth microdilution method
Method in brief: (§1)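 Broth microdilution MICs per CLSI M100-S18, over 0.12 to 256 μg/ml. Strains are PAO1 and its mutants. oprD mutants were selected overnight on Mueller-Hinton agar with 4 μg/ml imipenem, passaged antibiotic-free, then confirmed by oprD amplification and sequencing. PAO1 and ATCC 27853 were run alongside as quality controls.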

Pseudomonas aeruginosa [2] = assay: Antimicrobial activity against beta-lactam resistant Pseudomonas aeruginosa PAOD2 harboring oprD spontaneous mutant and deficient in ampD gene by selected in vitro after antipseudomonal treatment of intensive care unit patient by broth microdilution method; method in brief: as §1
Pseudomonas aeruginosa [3] = assay: Antimicrobial activity against Pseudomonas aeruginosa clinical isolate assessed as resistant isolates selected in vitro after antipseudomonal treatment of intensive care unit patient by CLSI method
Pseudomonas aeruginosa [4] = assay: Antimicrobial activity against beta-lactam resistant Pseudomonas aeruginosa PAOD1 harboring oprD spontaneous mutant selected in vitro after antipseudomonal treatment of intensive care unit patient by broth microdilution method; method in brief: as §1
Pseudomonas aeruginosa [5] = assay: Antimicrobial activity against beta-lactam resistant Pseudomonas aeruginosa PAO1 deficient in ampD and ampDh3 gene selected in vitro after antipseudomonal treatment of intensive care unit patient by broth microdilution method; method in brief: as §1
Pseudomonas aeruginosa [6] = assay: Antimicrobial activity against beta-lactam resistant Pseudomonas aeruginosa PAO1 deficient in ampD gene selected in vitro after antipseudomonal treatment of intensive care unit patient by broth microdilution method; method in brief: as §1
Pseudomonas aeruginosa [7] = assay: Antimicrobial activity against beta-lactam resistant Pseudomonas aeruginosa PA01 deficient in dacB gene by broth microdilution method; method in brief: as §1
Pseudomonas aeruginosa [8] = assay: Antimicrobial activity against beta-lactam resistant Pseudomonas aeruginosa PAO1 by broth microdilution method; method in brief: as §1
Pseudomonas aeruginosa [9] = assay: Antimicrobial activity against beta-lactam resistant Pseudomonas aeruginosa PAOD1 harboring oprD spontaneous mutant and deficient in ampD gene selected in vitro after antipseudomonal treatment of intensive care unit patient by broth microdilution method; method in brief: as §1
Pseudomonas aeruginosa [10] = assay: Antimicrobial activity against beta-lactam resistant Pseudomonas aeruginosa PAOD2 harboring oprD spontaneous mutant and deficient in dacB gene selected in vitro after antipseudomonal treatment of intensive care unit patient by broth microdilution method; method in brief: as §1
Pseudomonas aeruginosa [11] = assay: Antimicrobial activity against beta-lactam resistant beta-lactam resistant Pseudomonas aeruginosa PAOD3 harboring oprD spontaneous mutant and deficient in ampD gene selected in vitro after antipseudomonal treatment of intensive care unit patient by broth microdilution method; method in brief: as §1
Pseudomonas aeruginosa [12] = assay: Antimicrobial activity against beta-lactam resistant Pseudomonas aeruginosa PAOD3 harboring oprD spontaneous mutant selected in vitro after antipseudomonal treatment of intensive care unit patient by broth microdilution method; method in brief: as §1
Pseudomonas aeruginosa [13] = assay: Antimicrobial activity against beta-lactam resistant Pseudomonas aeruginosa PAOD1 harboring oprD spontaneous mutant and deficient in dacB gene selected in vitro after antipseudomonal treatment of intensive care unit patient by broth microdilution method; method in brief: as §1
Pseudomonas aeruginosa [14] = assay: Antimicrobial activity against beta-lactam resistant Pseudomonas aeruginosa PAOD2 harboring oprD spontaneous mutant selected in vitro after antipseudomonal treatment of intensive care unit patient by broth microdilution method; method in brief: as §1
Pseudomonas aeruginosa [15] = assay: Antimicrobial activity against beta-lactam resistant Pseudomonas aeruginosa PAOD3 harboring oprD spontaneous mutant and deficient in dacB gene selected in vitro after antipseudomonal treatment of intensive care unit patient by broth microdilution method; method in brief: as §1
Pseudomonas aeruginosa [16] = assay: Antimicrobial activity against beta-lactam resistant Pseudomonas aeruginosa PAO1 deficient in ampD and dacB gene selected in vitro after antipseudomonal treatment of intensive care unit patient by broth microdilution method; method in brief: as §1
Pseudomonas aeruginosa [17] = assay: Induction of ampC expression in beta-lactam resistant Pseudomonas aeruginosa PAO1 deficient in ampD gene selected in vitro after antipseudomonal treatment of intensive care unit patient at 50 ug/mL
Method in brief: (§2)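 ampC expression measured by real-time RT-PCR in PAO1 and its mutants, under basal conditions and after induction with 50 μg/ml cefoxitin.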

Pseudomonas aeruginosa [18] = assay: Induction of ampC expression in beta-lactam resistant Pseudomonas aeruginosa PAO1 deficient in ampD and ampDh3 gene selected in vitro after antipseudomonal treatment of intensive care unit patient at 50 ug/mL; method in brief: as §2
Pseudomonas aeruginosa [19] = assay: Induction of ampC expression in beta-lactam resistant Pseudomonas aeruginosa PAO1 deficient in ampD and dacB gene selected in vitro after antipseudomonal treatment of intensive care unit patient at 50 ug/ml; method in brief: as §2
Pseudomonas aeruginosa [20] = assay: Induction of ampC expression in beta-lactam resistant Pseudomonas aeruginosa PA01 deficient in dacB gene at 50 ug/mL; method in brief: as §2
Pseudomonas aeruginosa [21] = assay: Induction of ampC expression in beta-lactam resistant Pseudomonas aeruginosa PAO1 deficient in ampD, […] gene selected in vitro after antipseudomonal treatment of intensive care unit patient at 50 ug/mL; method in brief: as §2
Pseudomonas aeruginosa [22] = assay: Induction of ampC expression in beta-lactam resistant Pseudomonas aeruginosa PAO1 at 50 ug/mL; method in brief: as §2

SMILES | MIC (Pseudomonas aeruginosa [1]) [µg/mL] | MIC (Pseudomonas aeruginosa [2]) [µg/mL] | Activity (Pseudomonas aeruginosa [3]) [%] | MIC (Pseudomonas aeruginosa [4]) [µg/mL] | MIC (Pseudomonas aeruginosa [5]) [µg/mL] | MIC (Pseudomonas aeruginosa [6]) [µg/mL] | MIC (Pseudomonas aeruginosa [7]) [µg/mL] | MIC (Pseudomonas aeruginosa [8]) [µg/mL] | MIC (Pseudomonas aeruginosa [9]) [µg/mL] | MIC (Pseudomonas aeruginosa [10]) [µg/mL] | MIC (Pseudomonas aeruginosa [11]) [µg/mL] | MIC (Pseudomonas aeruginosa [12]) [µg/mL] | MIC (Pseudomonas aeruginosa [13]) [µg/mL] | MIC (Pseudomonas aeruginosa [14]) [µg/mL] | MIC (Pseudomonas aeruginosa [15]) [µg/mL] | MIC (Pseudomonas aeruginosa [16]) [µg/mL] | further results
C[C@@H](O)[C@H]1C(=O)N2C(C(=O)O)=C(SCCNC=N)C[C@H]12 [IMIPENEM ANHYDROUS] | 1 (≈ 3.34 µM) | 16 (≈ 53.4 µM) | 57 | 16 (≈ 53.4 µM) | 2 (≈ 6.68 µM) | 2 (≈ 6.68 µM) | 2 (≈ 6.68 µM) | 2 (≈ 6.68 µM) | 16 (≈ 53.4 µM) | 16 (≈ 53.4 µM) | 16 (≈ 53.4 µM) | 16 (≈ 53.4 µM) | 16 (≈ 53.4 µM) | 8 (≈ 26.7 µM) | 16 (≈ 53.4 µM) | 2 (≈ 6.68 µM) | –
C[C@@H](O)[C@H]1C(=O)N2C(C(=O)O)=C(S[C@@H]3CN[C@H](C(=O)N(C)C)C3)[C@H](C)[C@H]12 [MEROPENEM] | 1 (≈ 2.61 µM) | 8 (≈ 20.9 µM) | 52 | 1 (≈ 2.61 µM) | 2 (≈ 5.22 µM) | 2 (≈ 5.22 µM) | 0.5 (≈ 1.3 µM) | 0.5 (≈ 1.3 µM) | 8 (≈ 20.9 µM) | 4 (≈ 10.4 µM) | 8 (≈ 20.9 µM) | 2 (≈ 5.22 µM) | 4 (≈ 10.4 µM) | 2 (≈ 5.22 µM) | 4 (≈ 10.4 µM) | 2 (≈ 5.22 µM) | –
CO[C@@]1(NC(=O)Cc2cccs2)C(=O)N2C(C(=O)O)=C(COC(N)=O)CS[C@@H]21 [CEFOXITIN] | – | – | – | – | – | – | – | – | – | – | – | – | – | – | – | – | fold change (FC) (Pseudomonas aeruginosa [17]): 134; fold change (FC) (Pseudomonas aeruginosa [18]): 1014; fold change (FC) (Pseudomonas aeruginosa [19]): 1950; fold change (FC) (Pseudomonas aeruginosa [20]): 232; fold change (FC) (Pseudomonas aeruginosa [21]): 1105; fold change (FC) (Pseudomonas aeruginosa [22]): 50
CO/N=C(\C(=O)N[C@@H]1C(=O)N2C(C(=O)[O-])=C(C[N+]3(C)CCCC3)CS[C@H]12)c1csc(N)n1 | 8 (≈ 16.6 µM) | – | – | – | 8 (≈ 16.6 µM) | – | 16 (≈ 33.3 µM) | 2 (≈ 4.16 µM) | 4 (≈ 8.32 µM) | 32 (≈ 66.6 µM) | 8 (≈ 16.6 µM) | 2 (≈ 4.16 µM) | 32 (≈ 66.6 µM) | 2 (≈ 4.16 µM) | 32 (≈ 66.6 µM) | 32 (≈ 66.6 µM) | –
